Reference: ChEMBL document CHEMBL1122142, “Synthesis and antiinflammatory activity of hexahydrothiopyrano[4,3-c]pyrazoles and related analogues” (J Med Chem, 1982)

Assays:
Mus musculus [1] = experiment: Inhibition of Mouse active Arthus (MAA) reaction activity was determined for an ip dose of 150 mg/kg in mouse; 21-30%; format: functional; details: route intraperitoneal
Cavia porcellus [2] = experiment: The compound was evaluated for the delayed hypersensitivity skin reaction (DHSR) activity after subcutaneous administration; 1/0
Cavia porcellus [3] = experiment: Tested in delayed hypersensitivity skin reaction (DHSR) after subcutaneous administration, activity reported as percent inhibition of erythema/induration of lesion; 18/50; format: functional
[4] = Acute toxicity as LD50 value was determined in mice administered intraperitoneally; format: organism-based; details: mouse, in vivo, ip
[5] = Acute toxicity as LD50 value was determined in mice administered orally; format: organism-based; details: mouse, in vivo, po
Mus musculus [6] = experiment: The compound was evaluated for the mouse active Arthus (MAA) reaction activity expressed as inhibitory dose after ip administration; format: functional; details: read-out: ID50 (the source's name)
Summary of the method: (§1)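 CD-1 mice were sensitized ip with a 1:1 Freund's complete adjuvant emulsion containing BSA in saline, 5 weeks before challenge. Compound was suspended in 1% Na CMC in pyrogen-free saline and given as one ip or oral dose 1 h before skin challenge with BSA. Screening doses were 150 mg/kg ip and 300 mg/kg po, with some at 75 or 50 mg/kg ip. Lesions were excised 3.5 h after challenge and weighed against controls.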

Mus musculus [7] = experiment: The compound was evaluated for the mouse active Arthus (MAA) reaction activity expressed as inhibitory dose after oral administration; format: functional; details: read-out: ID50 (the source's name); summary of the method: as §1
Mus musculus [8] = species on record: Mus musculus; experiment: The compound was evaluated for the mouse active Arthus (MAA) reaction activity expressed as inhibitory dose.; format: functional; details: read-out: ID50 (the source's name); summary of the method: as §1
Mus musculus [9] = experiment: Inhibition of Mouse active Arthus (MAA) reaction activity was determined for peroral dose of 300 mg/kg in mouse; 21-30%; format: functional; details: route oral
Mus musculus [10] = experiment: Mouse active Arthus (MAA) reaction activity was determined for an ip dose of 150 mg/kg in mouse; format: functional; details: route intraperitoneal
[11] = Therapeutic ratio was determined for intraperitoneal administration; format: ADME; details: ip; read-out: TR
[12] = Therapeutic ratio was determined for peroral administration; details: po; read-out: TR
Cavia porcellus [13] = experiment: Tested in delayed hypersensitivity skin reaction (DHSR) after subcutaneous administration, activity reported as percent inhibition of erythema/induration of lesion; 5/2; format: functional
Summary of the method: (§2)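 Male Hartley guinea pigs were sensitized with Mycobacterium tuberculosis in Freund's incomplete adjuvant, injected into each hind footpad and subcutaneously at the neck. After 3 weeks, 1.2 μg PPD was given intradermally. Compound in sesame oil was given sc, 3 animals per group, 30 min before and 5 h after PPD; screening dose 50 mg/kg.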

Cavia porcellus [14] = experiment: Tested in delayed hypersensitivity skin reaction (DHSR) after subcutaneous administration, activity reported as percent inhibition of erythema/induration of lesion; 2/0; format: functional
Mus musculus [15] = experiment: Mouse active Arthus (MAA) reaction activity was determined for an ip dose of 150 mg/kg in mouse; 31-40%; format: functional; details: route intraperitoneal
Cavia porcellus [16] = experiment: Tested in delayed hypersensitivity skin reaction (DHSR) after subcutaneous administration, activity reported as percent inhibition of erythema/induration of lesion; 15/7; format: functional
Mus musculus [17] = experiment: The compound was evaluated for the mouse active Arthus (MAA) reaction activity for peroral screening dose of 150 mg/kg in mouse; format: functional; details: route oral
Cavia porcellus [18] = experiment: Tested in delayed hypersensitivity skin reaction (DHSR) after subcutaneous administration, activity reported as percent inhibition of erythema/induration of lesion; 7/17; format: functional; summary of the method: as §2
Mus musculus [19] = experiment: Mouse active Arthus (MAA) reaction activity was determined for an peroral dose of 300 mg/kg in mouse; format: functional; details: route oral
Cavia porcellus [20] = experiment: The compound was evaluated for the delayed hypersensitivity skin reaction (DHSR) activity after subcutaneous administration; 11/33
Mus musculus [21] = experiment: Inhibition of Mouse active Arthus (MAA) reaction activity was determined for peroral dose of 300 mg/kg in mouse; 31-40%; format: functional; details: route oral
Mus musculus [22] = experiment: Inhibition of Mouse Active Arthus reaction following 150 mg/Kg i.p.; 41-60% inhibition.; format: functional; details: Mus musculus, ip
Cavia porcellus [23] = experiment: The compound was evaluated for the delayed hypersensitivity skin reaction (DHSR) activity after subcutaneous administration; 11/27
Cavia porcellus [24] = experiment: Tested in delayed hypersensitivity skin reaction (DHSR) after subcutaneous administration, activity reported as percent inhibition of erythema/induration of lesion; 7/1; format: functional; summary of the method: as §2
Mus musculus [25] = experiment: Inhibition of Mouse active Arthus (MAA) reaction activity was determined for peroral screening dose of 150 mg/kg in mouse; 21-30%; format: functional; details: route oral
Cavia porcellus [26] = experiment: Tested in delayed hypersensitivity skin reaction (DHSR) after subcutaneous administration, activity reported as percent inhibition of erythema/induration of lesion; 19/23; format: functional
Mus musculus [27] = experiment: The compound was evaluated for the mouse active Arthus (MAA) reaction activity for an ip screening dose of 75 mg/kg in mouse; format: functional; details: route intraperitoneal; summary of the method: as §1
Cavia porcellus [28] = experiment: The compound was evaluated for the delayed hypersensitivity skin reaction (DHSR) activity after subcutaneous administration; 12/21
Cavia porcellus [29] = experiment: Tested in delayed hypersensitivity skin reaction (DHSR) after subcutaneous administration, activity reported as percent inhibition of erythema/induration of lesion; 14/25; format: functional
Mus musculus [30] = experiment: The compound was evaluated for the mouse active Arthus (MAA) reaction activity for an ip screening dose of 75 mg/kg; 21-30%; format: functional; details: route intraperitoneal; summary of the method: as §1
Cavia porcellus [31] = experiment: Tested in delayed hypersensitivity skin reaction (DHSR) after subcutaneous administration, activity reported as percent inhibition of erythema/induration of lesion; 4/22; format: functional; summary of the method: as §2
Cavia porcellus [32] = experiment: Tested in delayed hypersensitivity skin reaction (DHSR) after subcutaneous administration, activity reported as percent inhibition of erythema/induration of lesion; 8/21; format: functional; summary of the method: as §2
Cavia porcellus [33] = experiment: The compound was evaluated for the delayed hypersensitivity skin reaction (DHSR) activity after subcutaneous administration; 8/1
Cavia porcellus [34] = experiment: Tested in delayed hypersensitivity skin reaction (DHSR) after subcutaneous administration, activity reported as percent inhibition of erythema/induration of lesion; 13/4; format: functional
Mus musculus [35] = experiment: Mouse active Arthus (MAA) reaction was determined value for oral administration

SMILES: CCCN1N=C2/C(=C/c3ccccc3)CSCC2C1c1ccccc1 (stereo unspecified)
- inhibition in vivo at 150 mg/kg (Mus musculus [1]): 21%
- Activity (Cavia porcellus [2]): 1

SMILES: COc1ccc(/C=C2\CS(=O)(=O)CC3C2=NN(CCCN2CCN(C)CC2)C3c2ccc(OC)cc2)cc1.O=C(O)/C=C\C(=O)O (stereo unspecified)
- Activity (Cavia porcellus [3]): 18
- LD50 [4]: 280 mg/kg
- LD50 [5]: > 1200 mg/kg
- ED50 (Mus musculus [6]): 30 mg/kg
- ED50 (Mus musculus [7]): 234 mg/kg
- ED50 (Mus musculus [8]): 30 mg/kg
- inhibition in vivo at 300 mg/kg (Mus musculus [9]): 21%
- inhibition in vivo at 150 mg/kg (Mus musculus [10]): > 60%
- selectivity ratio [11]: 9.6
- selectivity ratio [12]: > 5.1

SMILES: CC(C)n1nc(-c2cccc(C(F)(F)F)c2)c2c1/C(=C/c1cccc(C(F)(F)F)c1)CS(=O)(=O)C2
- Activity (Cavia porcellus [13]): 5
- inhibition in vivo at 150 mg/kg (Mus musculus [1]): 21%

SMILES: CSc1ccc(/C=C2\CSCC3C2=NN(C(C)=O)C3c2ccc(SC)cc2)cc1 (stereo unspecified)
- Activity (Cavia porcellus [14]): 2
- inhibition in vivo at 150 mg/kg (Mus musculus [15]): 31%

SMILES: Cc1ccc(/C=C2\CS(=O)(=O)CC3C2=NN(CC2CC2)C3c2ccc(C)cc2)cc1 (stereo unspecified)
- Activity (Cavia porcellus [16]): 15
- inhibition in vivo at 150 mg/kg (Mus musculus [17]): < 20%

SMILES: CCCN1N=C2/C(=C/c3ccccc3C)CS(=O)(=O)CC2C1c1ccccc1C (stereo unspecified)
- Activity (Cavia porcellus [18]): 7
- inhibition in vivo at 150 mg/kg (Mus musculus [1]): 21%

SMILES: CCCN1N=C2/C(=C/c3ccc(C)cc3)CSCC2C1c1ccc(C)cc1 (stereo unspecified)
- inhibition in vivo at 300 mg/kg (Mus musculus [19]): < 20%
- inhibition in vivo at 150 mg/kg (Mus musculus [15]): 31%
- Activity (Cavia porcellus [20]): 11

SMILES: CN1CCN(CCCN2N=C3/C(=C/c4ccc([S+](C)[O-])cc4)CSCC3C2c2ccc([S+](C)[O-])cc2)CC1.O=C(O)/C=C\C(=O)O (stereo unspecified)
- ED50 (Mus musculus [8]): 190 mg/kg
- inhibition in vivo at 300 mg/kg (Mus musculus [21]): 31%
- inhibition in vivo at 150 mg/kg (Mus musculus [22]): 41%
- Activity (Cavia porcellus [23]): 11

SMILES: CCCN1N=C2/C(=C/c3ccc(C(C)(C)C)cc3)CS(=O)(=O)CC2C1c1ccc(C(C)(C)C)cc1 (stereo unspecified)
- Activity (Cavia porcellus [24]): 7
- inhibition in vivo at 150 mg/kg (Mus musculus [25]): 21%

SMILES: Cc1ccc(/C=C2\CS(=O)(=O)Cc3c(-c4ccc(C)cc4)nn(CC(F)(F)F)c32)cc1
- Activity (Cavia porcellus [26]): 19
- inhibition in vivo at 75 mg/kg (Mus musculus [27]): > 60%
- inhibition in vivo at 150 mg/kg (Mus musculus [17]): < 20%

SMILES: CCCN1N=C2/C(=C/c3cccc(C(F)(F)F)c3)CSCC2C1c1cccc(C(F)(F)F)c1 (stereo unspecified)
- inhibition in vivo at 150 mg/kg (Mus musculus [15]): 31%
- Activity (Cavia porcellus [28]): 12

SMILES: CCCn1nc(-c2ccc(C)cc2)c2c1/C(=C/c1ccc(C)cc1)CS(=O)(=O)C2
- Activity (Cavia porcellus [29]): 14
- inhibition in vivo at 75 mg/kg (Mus musculus [30]): 21%

SMILES: CC(C)N1N=C2/C(=C/c3cccc(C(F)(F)F)c3)CS(=O)(=O)CC2C1c1cccc(C(F)(F)F)c1 (stereo unspecified)
- Activity (Cavia porcellus [31]): 4
- inhibition in vivo at 150 mg/kg (Mus musculus [15]): 31%

SMILES: CC(=O)N1N=C2/C(=C/c3ccccc3)CS(=O)(=O)CC2C1c1ccccc1 (stereo unspecified)
- Activity (Cavia porcellus [32]): 8
- inhibition in vivo at 150 mg/kg (Mus musculus [22]): 41%

SMILES: C#CCN1N=C2/C(=C/c3cccc(C(F)(F)F)c3)CS(=O)(=O)CC2C1c1cccc(C(F)(F)F)c1 (stereo unspecified)
- inhibition in vivo at 150 mg/kg (Mus musculus [15]): 31%
- Activity (Cavia porcellus [33]): 8

SMILES: CC(C)(C)c1ccc(/C=C2\CS(=O)(=O)CC3C2=NN(CCc2ccccc2)C3c2ccc(C(C)(C)C)cc2)cc1 (stereo unspecified)
- Activity (Cavia porcellus [34]): 13
- ED50 (Mus musculus [7]): > 600 mg/kg

SMILES: CC(C)Cc1ccc(C(C)C(=O)O)cc1 (stereo unspecified) [IBUPROFEN]
- selectivity ratio [12]: 3.4
- ID50 (Mus musculus [35]): 494 mg/kg
